Results as given in ChEMBL document CHEMBL4014346, “Lead Optimization Generates CYP11B1 Inhibitors of Pyridylmethyl Isoxazole Type with Improved Pharmacological Profile for the Treatment of Cushing's Disease” (J Med Chem, 2017).

How the values were obtained:
[1] = target: T1, Cytochrome P450 11B1, mitochondrial (Homo sapiens, UniProt P15538); assay: Inhibition of human CYP11B1 expressed in hamster V79MZ cells using [1,2-3H]-11-deoxycorticosterone as substrate after 6 hrs by HPLC analysis; assay type: cell-based
T1 sequence (P15538 whole entry): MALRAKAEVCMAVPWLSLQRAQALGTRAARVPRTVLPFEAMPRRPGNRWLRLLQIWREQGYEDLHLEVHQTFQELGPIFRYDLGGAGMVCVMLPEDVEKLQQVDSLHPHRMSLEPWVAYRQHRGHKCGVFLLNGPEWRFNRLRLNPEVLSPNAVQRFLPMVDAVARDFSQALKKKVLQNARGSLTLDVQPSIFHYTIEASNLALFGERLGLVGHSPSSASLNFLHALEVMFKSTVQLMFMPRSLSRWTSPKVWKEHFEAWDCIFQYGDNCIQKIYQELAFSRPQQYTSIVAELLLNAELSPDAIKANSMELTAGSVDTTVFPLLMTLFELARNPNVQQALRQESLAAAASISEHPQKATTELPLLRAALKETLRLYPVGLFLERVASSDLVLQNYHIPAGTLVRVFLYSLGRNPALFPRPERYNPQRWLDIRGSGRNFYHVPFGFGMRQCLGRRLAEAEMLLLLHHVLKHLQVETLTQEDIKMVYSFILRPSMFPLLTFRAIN
Procedure, shortened: (§1)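 V79MZ cells expressing recombinant human CYP11B1 or CYP11B2, or rat CYP11B1, incubated with [1,2-³H]-11-deoxycorticosterone (100 nM) and inhibitor over a range of concentrations; ketoconazole as reference.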

[2] = target: T2, Cytochrome P450 11B1, mitochondrial (Rattus norvegicus, UniProt P15393); assay: Inhibition of rat CYP11B1 expressed in hamster V79MZ cells using [1,2-3H]-11-deoxycorticosterone as substrate after 6 hrs by HPLC analysis; assay type: cell-based; procedure, shortened: as §1
T2 sequence (P15393 whole entry): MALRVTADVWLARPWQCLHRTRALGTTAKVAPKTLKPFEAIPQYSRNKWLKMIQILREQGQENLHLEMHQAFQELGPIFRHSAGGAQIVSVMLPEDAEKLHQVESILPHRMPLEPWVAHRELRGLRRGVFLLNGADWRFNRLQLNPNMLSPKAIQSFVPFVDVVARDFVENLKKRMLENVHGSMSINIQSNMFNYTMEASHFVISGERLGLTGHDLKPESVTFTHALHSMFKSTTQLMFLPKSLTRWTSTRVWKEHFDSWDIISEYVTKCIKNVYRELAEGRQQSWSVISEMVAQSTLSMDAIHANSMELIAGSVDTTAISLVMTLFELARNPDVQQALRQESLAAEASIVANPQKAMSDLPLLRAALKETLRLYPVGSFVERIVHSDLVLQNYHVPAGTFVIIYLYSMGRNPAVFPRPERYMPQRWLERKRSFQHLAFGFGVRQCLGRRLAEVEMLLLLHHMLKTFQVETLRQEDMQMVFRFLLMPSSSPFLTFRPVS

[3] = Half life in rat liver S9 fractions at 1 uM in presence of NADPH/UDPGA by LC-MS/MS analysis; assay type: ADME, tissue-based
Procedure, shortened: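 Samples taken at 0, 5, 15 and 60 min, stopped with cold acetonitrile containing internal standard. Remaining parent measured by LC-MS/MS.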

[4] = target: T3, CYP19A1 (Homo sapiens, UniProt P11511); assay: Inhibition of human placental microsomal CYP19A1 at 2 uM using [1beta-3H]-androstenedione as substrate after 20 mins in presence of NADPH by scintillation spectrometric method relative to control; assay type: ADME; details: placental microsomes, probe [1beta-3H]-androstenedione
T3 sequence (P11511 whole entry): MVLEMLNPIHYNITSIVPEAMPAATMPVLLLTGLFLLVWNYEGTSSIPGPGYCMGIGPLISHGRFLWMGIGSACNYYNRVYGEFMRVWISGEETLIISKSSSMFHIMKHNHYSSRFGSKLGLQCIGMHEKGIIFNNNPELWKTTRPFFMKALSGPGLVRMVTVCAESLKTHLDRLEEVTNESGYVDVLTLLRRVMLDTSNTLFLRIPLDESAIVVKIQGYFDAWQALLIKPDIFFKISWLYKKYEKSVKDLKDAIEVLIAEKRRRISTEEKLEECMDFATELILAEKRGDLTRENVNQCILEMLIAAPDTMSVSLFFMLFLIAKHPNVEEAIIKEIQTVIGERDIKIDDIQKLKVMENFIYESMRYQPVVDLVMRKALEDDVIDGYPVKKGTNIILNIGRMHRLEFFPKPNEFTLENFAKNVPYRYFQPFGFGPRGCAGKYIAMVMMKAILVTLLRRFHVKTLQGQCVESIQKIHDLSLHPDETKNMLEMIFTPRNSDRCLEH
Procedure, shortened: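 Human placental microsomal CYP19A1; [1β-³H]androstenedione (500 nM) as substrate; test compounds at 2 µM; fadrozole and aminoglutethimide as references.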

[5] = target: T4, CYP2B6 (Homo sapiens, UniProt P20813); assay: Inhibition of recombinant human CYP2B6 expressed in baculovirus infected insect cell microsomes at 1 uM relative to control; assay type: ADME
T4 sequence (P20813 whole entry): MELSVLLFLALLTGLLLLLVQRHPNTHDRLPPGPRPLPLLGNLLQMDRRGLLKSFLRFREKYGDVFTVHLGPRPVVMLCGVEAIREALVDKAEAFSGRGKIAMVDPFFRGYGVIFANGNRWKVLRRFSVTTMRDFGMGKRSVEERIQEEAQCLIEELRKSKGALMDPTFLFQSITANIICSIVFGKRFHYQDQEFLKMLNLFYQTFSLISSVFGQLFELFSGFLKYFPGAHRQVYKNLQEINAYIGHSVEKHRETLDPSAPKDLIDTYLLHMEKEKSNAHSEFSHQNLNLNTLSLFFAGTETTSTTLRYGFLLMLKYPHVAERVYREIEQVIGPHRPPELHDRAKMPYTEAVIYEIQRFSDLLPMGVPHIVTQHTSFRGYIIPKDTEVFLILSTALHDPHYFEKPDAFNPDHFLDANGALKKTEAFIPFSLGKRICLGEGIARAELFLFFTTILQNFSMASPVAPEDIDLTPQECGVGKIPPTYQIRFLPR
Procedure, shortened: (§2)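 Recombinant human CYP1A2, 2B6, 2C9, 2C19, 2D6 and 3A4 in baculovirus-infected insect-cell microsomes, assayed per kit instructions; test compound at 1 µM, percent inhibition.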

[6] = target: CYP2C9 (Homo sapiens, UniProt P11712); assay: Inhibition of recombinant human CYP2C9 expressed in baculovirus infected insect cell microsomes at 1 uM relative to control; assay type: ADME; procedure, shortened: as §2
[7] = system: Salmonella typhimurium; assay: Mutagenicity in Salmonella typhimurium TA98 up to 100 uM by Ames 2 assay; assay type: toxicity; details: salmonella enterica subsp. enterica serovar typhimurium
Procedure, shortened: (§3)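 AMES II kit with Salmonella typhimurium TA98 and TA7001–TA7006, run with or without rat liver S9 fraction according to the kit instructions.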

[8] = system: Salmonella typhimurium; assay: Mutagenicity in Salmonella typhimurium TA98 up to 100 uM in presence of rat liver S9 fraction by Ames 2 assay; assay type: toxicity; details: salmonella enterica subsp. enterica serovar typhimurium; procedure, shortened: as §3
[9] = Plasma concentration in Sprague-Dawley rat at 100 mg/kg, po administered as single dose after 1 hr by HPLC-MS/MS analysis; assay type: ADME, organism-based
Procedure, shortened: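 One female Sprague-Dawley rat dosed orally with a suspension in 0.5% porcine gelatin/5% mannitol in water, under 2% isoflurane. Tail-vein blood in citrate; plasma precipitated with acetonitrile containing diphenhydramine internal standard and quantified by HPLC-MS/MS.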

CYP2C9, sequence (P11712 whole entry): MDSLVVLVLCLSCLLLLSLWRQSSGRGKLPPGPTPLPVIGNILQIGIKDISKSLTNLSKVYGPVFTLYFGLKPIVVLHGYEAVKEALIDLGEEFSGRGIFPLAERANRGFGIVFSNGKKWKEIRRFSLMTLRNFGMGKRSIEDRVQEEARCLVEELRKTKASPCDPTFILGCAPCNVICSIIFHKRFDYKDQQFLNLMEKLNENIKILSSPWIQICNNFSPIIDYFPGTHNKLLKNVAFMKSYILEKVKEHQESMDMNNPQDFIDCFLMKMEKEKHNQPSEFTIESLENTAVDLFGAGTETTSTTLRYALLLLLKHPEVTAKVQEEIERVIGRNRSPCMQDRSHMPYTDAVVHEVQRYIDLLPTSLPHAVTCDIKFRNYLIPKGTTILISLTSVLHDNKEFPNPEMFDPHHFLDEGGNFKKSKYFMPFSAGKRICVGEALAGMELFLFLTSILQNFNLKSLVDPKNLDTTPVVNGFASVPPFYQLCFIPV

Row | IC50 [1] [µM] | IC50 [2] [µM] | half-life at 1 µM [3] [min] | inhibition at 20 min, 2 µM [4] [%] | inhibition at 1 µM [5] [%] | inhibition at 1 µM [6] [%] | concentration at 1 h [9] [µM] | SMILES | Activity [7] | Activity [8]
1 | 0.005 | 4 | 30 | ≤ 9 | 3 | 28 | 2.5 | Cc1cncc(Cc2cc(-c3ccccc3)no2)c1 | Non-Toxic | Non-Toxic
2 | 0.002 | 1.8 | 23 | ≤ 9 | 19 | 17 | 19.7 | COc1cncc(Cc2cc(-c3ccccc3)no2)c1 | Non-Toxic | Non-Toxic
